Reference: article PMC5131535 (ACS chemical neuroscience, 2016)
Where “and” joins values, the source holds several entries; their conditions need not be identical. Identical values can stand only once.

Experiments:
[1] = target: Dopamine D4.2 receptor (Homo sapiens, UniProt P21917, DEL265-296); assay: Lead Profiling Screen; type: binding; settings: significant interaction
[2] = CNS distribution study in mice; type: in vivo, mouse; settings: average of four mice
[3] = test system: voltage-gated sodium channel; assay: Lead Profiling Screen; type: binding; settings: significant interaction
[4] = Protein binding in plasma; settings: rat
[5] = Protein binding in plasma; settings: mouse
[6] = test system: L-type calcium channel; assay: Lead Profiling Screen; type: binding; settings: significant interaction
[7] = target: Norepinephrine receptor (Homo sapiens, UniProt P23975); assay: Lead Profiling Screen; type: binding; settings: significant interaction
[8] = target: Sigma σ1 receptor (Homo sapiens, UniProt Q99720); assay: Lead Profiling Screen; type: binding; settings: significant interaction
[9] = plasma
[10] = plasma; remark: listed apart in the source
[11] = target: Kir7.1 E149Q/M125R (Homo sapiens, UniProt O60928, E149Q/M125R); assay: Whole-cell patch clamp, Kir7.1 E149Q/M125R mutant; type: cell-based; settings: -120 mV
In short: (§1)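 Human Kir7.1 (WT or mutant) was transiently co-transfected with EGFP into HEK-293T cells, which were replated next day on poly-L-lysine coverslips. Whole-cell clamp used bath 5 mM KCl, pH 7.4, and pipette 135 mM KCl, pH 7.3. Cells were held at −75 mV, stepped 500 ms to −120 mV, then ramped to 120 mV, every 5 s. Increasing test-compound doses were superfused, then BaCl₂ block; current read at −120 mV; variable-slope Hill fit, mean of n = 5.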

[12] = plasma; remark: listed apart in the source
[13] = target: Kir7.1-WT (Homo sapiens, UniProt O60928); assay: Whole-cell patch clamp, Kir7.1-WT; type: cell-based; settings: read-out: Kir7.1-WT IC50, -120 mV
In short: as §1

Chain of Kir7.1 E149Q/M125R (O60928 whole entry M125R/E149Q, the tested form may be a part): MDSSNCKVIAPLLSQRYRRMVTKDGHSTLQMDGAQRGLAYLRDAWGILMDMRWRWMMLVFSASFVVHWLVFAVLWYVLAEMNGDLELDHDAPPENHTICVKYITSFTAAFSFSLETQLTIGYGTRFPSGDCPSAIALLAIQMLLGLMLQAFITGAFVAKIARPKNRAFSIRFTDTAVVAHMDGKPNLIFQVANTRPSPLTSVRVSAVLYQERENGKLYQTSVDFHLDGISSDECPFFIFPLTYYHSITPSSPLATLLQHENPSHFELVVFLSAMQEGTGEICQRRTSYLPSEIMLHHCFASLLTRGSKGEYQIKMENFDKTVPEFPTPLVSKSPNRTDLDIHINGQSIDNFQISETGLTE
Chain of Kir7.1-WT (O60928 whole entry): as the sequence (O60928 whole entry M125R/E149Q, the tested form may be a part) above, with R125M, Q149E counted along it
Chain of Norepinephrine receptor (P23975 whole entry): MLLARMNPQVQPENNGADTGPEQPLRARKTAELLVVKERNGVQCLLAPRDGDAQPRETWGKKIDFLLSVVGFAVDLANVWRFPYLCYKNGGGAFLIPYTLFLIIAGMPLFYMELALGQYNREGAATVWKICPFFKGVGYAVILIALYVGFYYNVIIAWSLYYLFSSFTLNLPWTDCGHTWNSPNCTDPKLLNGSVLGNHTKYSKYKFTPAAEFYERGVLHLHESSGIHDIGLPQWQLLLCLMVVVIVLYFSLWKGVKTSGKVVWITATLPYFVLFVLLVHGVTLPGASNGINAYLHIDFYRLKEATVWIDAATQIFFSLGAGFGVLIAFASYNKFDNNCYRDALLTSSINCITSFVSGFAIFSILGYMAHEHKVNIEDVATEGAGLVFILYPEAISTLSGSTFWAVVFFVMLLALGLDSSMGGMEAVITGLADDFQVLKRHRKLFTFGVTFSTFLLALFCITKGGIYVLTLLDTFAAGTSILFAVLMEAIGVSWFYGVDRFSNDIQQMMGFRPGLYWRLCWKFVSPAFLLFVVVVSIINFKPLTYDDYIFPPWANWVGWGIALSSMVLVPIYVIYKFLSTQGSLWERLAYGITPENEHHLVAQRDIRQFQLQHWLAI
Chain of Sigma σ1 receptor (Q99720 whole entry): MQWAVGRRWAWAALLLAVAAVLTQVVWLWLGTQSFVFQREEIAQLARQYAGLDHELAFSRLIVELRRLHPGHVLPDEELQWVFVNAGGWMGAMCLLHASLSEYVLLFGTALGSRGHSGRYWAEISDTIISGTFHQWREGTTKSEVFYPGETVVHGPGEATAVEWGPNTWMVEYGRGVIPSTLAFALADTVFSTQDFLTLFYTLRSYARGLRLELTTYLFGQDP

Row | Structure (SMILES) | Radioligand displacement, Dopamine D4.2 receptor [1] | brain concentration [2] | Radioligand displacement, voltage-gated sodium channel [3] | fraction unbound [4] | fraction unbound [5] | Radioligand displacement, L-type calcium channel [6] | Radioligand displacement, Norepinephrine receptor [7] | Radioligand displacement, Sigma σ1 receptor [8] | PPB (%Fu) Human [9] | PPB (%Fu) Rat [10] | Effect of mutation E149Q/M125R on sensitivity ([11]; 3 µM) | IC50 ([11]; read-out: Kir7.1-M125R-E149Q IC50, patch clamp) | PPB (%Fu) Mouse [12] | IC50 [13]
1 | CC(C)OC(=O)NC1CCN(Cc2cc(Cl)c3cccnc3c2O)CC1 [Compound 19, iso-Propyl (1-((5-chloro-8-hydroxyquinolin-7-yl)methyl)piperidin-4-yl)carbamate] | > 50% | 323.9 ng/g | > 50% | 0.088 | 0.114 | > 50% | > 50% | > 50% |  |  |  |  |  | 
2 | Oc1c(CN2CCC(Cc3ccccc3)CC2)cc(Cl)c2cccnc12 [VU714] |  |  |  |  |  |  |  |  | 0.5% | 1.8% | partial, albeit significant (P<0.05), loss of sensitivity | 18.1 µM and ~18 µM | 0.7% | 1.4 µM and ~2 µM
